This is an account of results in ChEMBL document CHEMBL1128733 (J Med Chem, 1995).

For test [1], the target named is T1, Histamine H1 receptor (Cavia porcellus, UniProt P31389). In words: Binding affinity against H1 receptor of guinea pig by the displacement of [3H]mepyramine, bound to membranes of CHO cells. It is filed as cell membranes. In outline: (§1)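 Displacement of [3H]mepyramine from membranes of CHO cells expressing guinea pig H1 receptors. At least three independent experiments, each performed in triplicate.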

Test [2] has as its target T2, Histamine H3 receptor (Cavia porcellus, UniProt Q9JI35). In words: Tested in vitro for antagonist activity against H3 receptor of guinea pig jejunum. It counts as functional, tissue-based. As to conditions: read-out: pA2 (converted). A digest of the protocol: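 Isolated guinea pig jejunum segments were electrically stimulated, giving twitches from endogenous acetylcholine release. Antagonism was tested against cumulative (R)-α-methylhistamine concentration–response curves, using at least three antagonist concentrations. pA2 was the negative log of the Schild plot abscissal intercept. Tissues came from at least four animals, tested in triplicate; Student's t-test, p < 0.05.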

Test [3] concerns the target T3, Histamine H2 receptor (Homo sapiens, UniProt P25021). In words: Binding affinity against human H2 receptor by the displacement of [125I]iodoaminopotentidine, bound to membranes of CHO cells. It is filed as cell membranes. Background: Displacement assays read how much labelled ligand stays bound in the presence of the test substance.
Test [4] concerns the target Histamine H3 receptor (Cavia porcellus) (UniProt Q9JI35). As to conditions: Ileum.
Test [5] deals with T2, Histamine H3 receptor. In words: pD2 values against H3 receptor of guinea pig jejunum were determined. It is filed as tissue-based. A digest of the protocol:
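Isolated guinea pig jejunum segments, electrically stimulated so that endogenous acetylcholine release evokes contractile twitches. Cumulative concentrations of the compound were added, and the concentration-dependent inhibition of the evoked twitches gave a concentration–response curve. Tissue from at least four animals was used, each tested in triplicate. Student's t-test, with p < 0.05 taken as significant.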

Test [6] addresses T2, Histamine H3 receptor. The test is described as follows: pA2 values against H3 receptor of guinea pig ileum were determined. It counts as tissue-based. As to conditions: read-out: pA2 (converted).
Test [7] has as its target Histamine H3 receptor (Cavia porcellus) (UniProt Q9JI35). The note with it: Jejunum.
The target in test [8] is T3, Histamine H2 receptor. The test is described as follows: Binding affinity against human H2 receptor by the displacement of [125I]iodoaminopotentidine bound to membranes of CHO cells. It counts as cell membranes. A digest of the protocol: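 Displacement of [125I]iodoaminopotentidine from membranes of CHO cells expressing human H2 receptors. At least three independent experiments, each performed in triplicate.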

For test [9], the target named is T1, Histamine H1 receptor. In words: Binding affinity for H1 receptor of guinea pig by the displacement of [3H]mepyramine, bound to membranes of CHO cells. It is filed as cell membranes. In outline: as §1

T2 sequence (Q9JI35 whole entry): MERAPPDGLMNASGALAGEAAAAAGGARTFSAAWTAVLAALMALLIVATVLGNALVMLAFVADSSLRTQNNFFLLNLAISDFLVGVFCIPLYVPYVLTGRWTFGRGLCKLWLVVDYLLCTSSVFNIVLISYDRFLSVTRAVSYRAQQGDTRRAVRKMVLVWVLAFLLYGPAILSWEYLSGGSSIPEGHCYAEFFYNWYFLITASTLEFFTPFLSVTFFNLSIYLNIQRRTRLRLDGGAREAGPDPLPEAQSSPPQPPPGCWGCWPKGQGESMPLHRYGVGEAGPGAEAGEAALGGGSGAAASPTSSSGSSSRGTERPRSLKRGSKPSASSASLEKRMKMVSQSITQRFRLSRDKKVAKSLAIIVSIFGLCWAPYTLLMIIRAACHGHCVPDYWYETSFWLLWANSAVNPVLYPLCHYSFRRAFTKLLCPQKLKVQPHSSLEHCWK
T3 sequence (P25021 whole entry): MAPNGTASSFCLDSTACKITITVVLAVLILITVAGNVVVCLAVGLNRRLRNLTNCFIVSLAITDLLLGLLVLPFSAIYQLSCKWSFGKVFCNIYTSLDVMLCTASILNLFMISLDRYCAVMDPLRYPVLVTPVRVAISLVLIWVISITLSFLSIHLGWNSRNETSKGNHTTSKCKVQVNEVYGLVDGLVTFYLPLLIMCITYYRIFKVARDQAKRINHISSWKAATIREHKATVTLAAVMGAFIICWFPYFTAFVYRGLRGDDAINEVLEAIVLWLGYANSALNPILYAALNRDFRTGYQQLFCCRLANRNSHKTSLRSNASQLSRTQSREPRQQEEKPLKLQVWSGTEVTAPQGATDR
T1 sequence (P31389 whole entry): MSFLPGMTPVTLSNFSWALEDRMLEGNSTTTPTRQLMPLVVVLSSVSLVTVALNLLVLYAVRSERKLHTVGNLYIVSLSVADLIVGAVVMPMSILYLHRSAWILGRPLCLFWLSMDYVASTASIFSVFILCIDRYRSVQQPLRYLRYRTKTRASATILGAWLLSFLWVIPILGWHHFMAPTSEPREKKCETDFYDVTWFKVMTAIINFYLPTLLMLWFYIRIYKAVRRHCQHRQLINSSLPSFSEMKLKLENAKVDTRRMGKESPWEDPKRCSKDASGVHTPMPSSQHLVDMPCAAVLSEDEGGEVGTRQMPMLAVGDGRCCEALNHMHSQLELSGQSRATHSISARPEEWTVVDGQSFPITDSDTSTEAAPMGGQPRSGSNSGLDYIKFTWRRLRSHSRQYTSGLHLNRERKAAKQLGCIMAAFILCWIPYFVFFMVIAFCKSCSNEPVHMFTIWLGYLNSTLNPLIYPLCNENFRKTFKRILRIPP
Sequence of Histamine H3 receptor (Cavia porcellus) (Q9JI35 whole entry): as the sequence (Q9JI35 whole entry) above

With `NCCCCCc1c[nH]cn1` [IMPENTAMINE], the figures for the Ki on Histamine H1 receptor [1] and on Histamine H2 receptor [3] were 126 µM and 251 µM, respectively. Besides, at Histamine H3 receptor [2], the Kb was 0.00398 µM.
`N=C(N)SCCc1c[nH]cn1` returned a pD2 in test [4] of 8.1.
As to `NCCCCCCCCc1cnc[nH]1`, the figures for the Ki on Histamine H1 receptor [1] and at Histamine H2 receptor [3] were 2.51 µM and 31.6 µM, respectively. In addition, the Kb at Histamine H3 receptor [2] was 1 µM.
Take `C[C@@H](N)Cc1c[nH]cn1`: the pD2 at Histamine H3 receptor [5] came to 7.8.
For the molecule `N=C(N)SCCCc1c[nH]cn1`, the Kb at Histamine H3 receptor [6] was 0.01 µM.
In the case of `NCc1c[nH]cn1`, the Ki at Histamine H1 receptor [1] and at Histamine H2 receptor [3] was more than 1000 µM throughout. Also, the Kb on Histamine H3 receptor [2] is more than 1000 µM.
In test [7], `NCCc1c[nH]cn1` registered a pD2 of 6.2.
As to `NCCCCCCCCCCc1c[nH]cn1`, the Ki on Histamine H1 receptor [1] is 0.631 µM; on Histamine H2 receptor [3], 20 µM. Besides, at Histamine H3 receptor [2], the Kb was 1 µM.
In the same order, the values of `NCCCc1c[nH]cn1` [HOMOHISTAMINE] are more than 1000 µM, more than 1000 µM and 1.26 µM.
For the molecule `NCCCCCCc1cnc[nH]1`, the Ki at Histamine H1 receptor [1] is 126 µM; at Histamine H2 receptor [3] it was 200 µM. Also, the Kb on Histamine H3 receptor [2] was 0.0158 µM.
As to `NCCCCc1c[nH]cn1` [IMBUTAMINE], the Ki on Histamine H2 receptor [8] was 794 µM; at Histamine H1 receptor [9], 398 µM. Further, the Kb on Histamine H3 receptor [2] was 0.02 µM.

Broadly, the Ki is the dissociation constant of the complex between target and ligand, obtained from inhibition or displacement. Low readings indicate higher affinity, high ones lower affinity.
